VIM-2 inhibitor: VIM-2 metallo-beta-lactamase inhibitors, primary screen, biochemical, epi-absorbance readout, Pseudomonas aeruginosa enzyme. inhibition, % at 5.6 µM. 0.89% of 290,000 active. AID 1527, 2009. purified VIM-2, nitrocefin hydrolysis, epi-absorbance fluorescence;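 active = inhibition above the mean of all tested compounds plus 3 SD, cutoff set per screening run, cut at about 7.5% in these data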;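 note: red hydrolysis product quenches plate fluorescence so inhibitors raise well fluorescence; 0% = enzyme with DMSO and 100% = DMSO without enzyme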
CHT allo act: CHT positive allosteric modulators, primary screen, cell-based, membrane potential dye, choline EC20; High affinity choline transporter 1 (Homo sapiens), Q9GZV3; CHT-expressing cells; active compounds read high; LV-AA mutant CHT in HEK293 cells; B-score at 10 µM; 0.49% of 310,000 active; AID 488977, 2010;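 active = initial fluorescence not abnormally high and integrated response B-score, plate-corrected, over 3 SD above library mean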
IMP-1 inh: IMP-1 metallo-beta-lactamase inhibitors, primary screen, biochemical, epi-absorbance readout, Pseudomonas aeruginosa enzyme | metallo-beta-lactamase IMP-1 (Pseudomonas aeruginosa) | purified IMP-1, nitrocefin hydrolysis, epi-absorbance fluorescence | inhibition, % at 5.6 µM | 0.45% of 290,000 active;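 active = inhibition above the mean plus 3 SD of all compounds in the same screening run, cut at about 4.5% in these data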;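 note: 0% = IMP-1 with DMSO and 100% = DMSO wells lacking enzyme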
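System: purified IMP-1; amount: IMP-1 0.2 nM before substrate addition; compound: single dose, 5.6 µM; times: 25 °C, 15 min preincubation, 25 min reaction; signal: Epi-absorbance via hydrolysed-nitrocefin quenching of white-plate fluorescence, 480/530 nm, EDTA stop; benchmarks: DMSO with and without IMP-1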
ANO1 activ: TMEM16A chloride channel activators or potentiators, primary screen, cell-based, HTS; Anoctamin-1 (Mus musculus), Q8BHY3; HEK293 TMEM16A/YFP-H148Q/I152L, iodide quench fluorescence; active compounds read low; B-score at 10 µM; 0.3% of 340,000 active; AID 623877, 2012;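 active = fluorescence-ratio B-score plate-corrected deviation score at least 3 library SD below zero, with starting fluorescence score within 5 deviations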;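 note: channel opened by trigger with iodide after compound preincubation; score built on the fluorescence ratio of max minus min over baseline; more negative score means more quench and so TMEM16A activation or potentiation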
Target sequence (Q8BHY3 whole entry, looked up): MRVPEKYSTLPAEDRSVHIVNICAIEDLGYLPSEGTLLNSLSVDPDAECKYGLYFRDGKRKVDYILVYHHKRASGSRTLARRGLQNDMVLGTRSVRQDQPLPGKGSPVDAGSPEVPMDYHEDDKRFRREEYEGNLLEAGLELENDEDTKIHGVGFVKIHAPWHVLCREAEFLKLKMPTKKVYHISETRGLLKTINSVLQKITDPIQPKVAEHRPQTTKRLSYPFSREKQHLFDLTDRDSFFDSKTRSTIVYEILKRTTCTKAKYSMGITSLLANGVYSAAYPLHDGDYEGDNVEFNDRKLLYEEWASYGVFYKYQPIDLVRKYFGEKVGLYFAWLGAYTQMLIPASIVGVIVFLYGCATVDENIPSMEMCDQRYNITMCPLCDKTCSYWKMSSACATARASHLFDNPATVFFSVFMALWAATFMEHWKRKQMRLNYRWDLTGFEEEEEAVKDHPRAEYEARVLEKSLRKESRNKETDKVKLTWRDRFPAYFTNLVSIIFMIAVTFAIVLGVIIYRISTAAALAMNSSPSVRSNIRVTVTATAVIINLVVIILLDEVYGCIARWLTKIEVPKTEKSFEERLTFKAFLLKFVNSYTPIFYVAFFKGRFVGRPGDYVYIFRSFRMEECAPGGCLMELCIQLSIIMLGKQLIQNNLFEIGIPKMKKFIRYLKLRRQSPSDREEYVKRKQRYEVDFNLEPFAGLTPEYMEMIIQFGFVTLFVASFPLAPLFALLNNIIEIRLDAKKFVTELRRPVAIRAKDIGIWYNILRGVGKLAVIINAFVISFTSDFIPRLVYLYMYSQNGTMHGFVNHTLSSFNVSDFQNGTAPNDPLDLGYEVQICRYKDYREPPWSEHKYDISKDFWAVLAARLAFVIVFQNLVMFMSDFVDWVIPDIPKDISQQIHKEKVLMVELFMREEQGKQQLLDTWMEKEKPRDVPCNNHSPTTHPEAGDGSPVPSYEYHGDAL
CHT inh: inhibitors of human choline transporter CHT | CHT-expressing cells, membrane potential dye, choline response; active compounds read low | B-score at 10 µM | 0.86% of 310,000 active | AID 488975, 2010;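 active = B-score over 3 SD under the library average, and starting fluorescence ratio not unusually high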;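 note: choline stimulus applied at its EC90 after an EC20 pre-addition; B-score computed on integrated fluorescence ratio after choline addition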
TMEM16A inh: TMEM16A chloride channel inhibitors, primary screen, cell-based, HTS; normalized B-score (activity score, 25-100; higher = stronger inhibition) at 10 µM; AID 588511, 2011; Anoctamin-1 (Mus musculus), Q8BHY3; 1.2% of 310,000 active; HEK293 TMEM16A/YFP iodide influx fluorescence, ionomycin;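 active = ratio plate-corrected score three or more library SD toward inhibition, starting fluorescence score within five deviations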;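 note: score derived from kinetic fluorescence span divided by baseline fluorescence per well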
CHT activ conf: CHT activators, confirmation, cell-based, membrane potential dye, duplicate; shares compounds with CHT allo act; CHT-expressing cells, membrane potential dye fluorescence (FDSS); % of choline EC20–EC90 response window; HEK293 expressing CHT LV-AA mutant; choline added at its EC20; activation, % at 10 µM; 91% of 2,500 active; AID 504833, 2011;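 active = primary screen active, with duplicate mean activation above negative control mean plus 3 SD, cut at about 11% in these data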
HEK293 MP dye: membrane potential response in parental HEK293 cells, counter-screen for CHT activator project, cell-based, membrane potential dye; shares compounds with CHT allo act; membrane potential dye fluorescence (FDSS); measured after EC20 choline addition; ratio readout change at 10 µM, hits read low; 62% of 2,500 active; AID 623908, 2012;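 active = duplicate-averaged ratio beyond 3 SD from buffer wells, up or down, though filed actives are nearly all decreases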
Numbers without * were called inactive. The list is not random: actives were taken first. Their share in the collection is about 3.4%.

CCCOc1cccc(C(=O)NCCNC(=O)c2ccc(C)nc2)c1 was read as VIM-2 inhibitor -2.8, CHT allo act inactive, IMP-1 inh -4.0, ANO1 activ inactive, CHT inh inactive and TMEM16A inh inactive.
Screening Cc1cnc(C(=O)Nc2cccc3ncccc23)cn1 returned VIM-2 inhibitor 0.4, CHT allo act 7.99*, IMP-1 inh -1.3, ANO1 activ inactive, CHT inh inactive, TMEM16A inh inactive, CHT activ conf 42.6* and HEK293 MP dye -47.4*.
Screening CCCOC(=O)c1ccc(Oc2c(-c3ccc(OC)cc3O)n[nH]c2C)cc1 returned VIM-2 inhibitor -1.5, CHT allo act inactive, IMP-1 inh -1.5, ANO1 activ inactive, CHT inh inactive and TMEM16A inh inactive.
For CCN(CCCNC(=O)c1cc2c(-c3cccc(OC)c3)nn(C)c2s1)Cc1ccccc1 the results were VIM-2 inhibitor 5.9, CHT allo act inactive, IMP-1 inh -1.0, ANO1 activ inactive, CHT inh inactive and TMEM16A inh inactive.
COc1ccc2c(c1)c1ncn(CCN3CCCC3)c(=O)c1n2C was read as VIM-2 inhibitor 2.7, CHT allo act 6.49*, IMP-1 inh -1.4, ANO1 activ inactive, CHT inh inactive, TMEM16A inh inactive, CHT activ conf 44.7* and HEK293 MP dye -23.8*.
Screening Cc1c2c(n3c(nc4ccccc43)c1C#N)N(c1ccccc1)CC2 returned VIM-2 inhibitor 4.0 and IMP-1 inh -5.2.
Screening Cc1ccc(OCCN2CCN(c3nc(NCc4ccco4)c4ccccc4n3)CC2)cc1 returned VIM-2 inhibitor -4.0, CHT allo act inactive, IMP-1 inh -2.3, ANO1 activ inactive, CHT inh inactive and TMEM16A inh inactive.
Screening COC(=O)c1nnn(-c2nc(N3CCOCC3)nc(N3CCOCC3)n2)c1C returned VIM-2 inhibitor -1.1, CHT allo act 7.79*, IMP-1 inh 0.0, ANO1 activ inactive, CHT inh inactive, TMEM16A inh inactive, CHT activ conf 33.1* and HEK293 MP dye -39.9*.
For Cc1ccc(-n2cccn2)c(CN2CCCC(CNC(=O)c3ccc(F)cc3)C2)c1 (configuration not stated) the results were VIM-2 inhibitor -4.5, CHT allo act inactive, IMP-1 inh -2.1, ANO1 activ inactive, CHT inh inactive, TMEM16A inh inactive, CHT activ conf 39.0* and HEK293 MP dye inactive.
Screening COc1ccccc1N1CCN(C2=Nc3cccc4cccc2c34)CC1 returned VIM-2 inhibitor -2.6, CHT allo act inactive, IMP-1 inh -3.4, ANO1 activ inactive, CHT inh inactive, TMEM16A inh inactive, CHT activ conf 39.1* and HEK293 MP dye -58.4*.
For Cc1ccc(C)c(OCCC(=O)Nc2cccc(S(=O)(=O)N3CCCCC3)c2)c1 the results were ANO1 activ inactive.
For COc1ccc2noc3c2c1C(=O)c1ccccc1-3 the results were CHT allo act inactive, ANO1 activ inactive, CHT inh inactive and TMEM16A inh inactive.
Screening COc1cccc2c(=O)n(CC(=O)NCCc3ccccc3)ccc12 returned VIM-2 inhibitor -1.5, CHT allo act inactive, IMP-1 inh -2.2, ANO1 activ inactive, CHT inh inactive and TMEM16A inh inactive.
Screening CCC1CCCCN1C(=O)c1c[nH]c2ccc(S(=O)(=O)N(C)c3ccc(Cl)cc3)cc2c1=O (configuration not stated) returned VIM-2 inhibitor -2.2, CHT allo act inactive, IMP-1 inh 1.6, ANO1 activ inactive, CHT inh inactive, TMEM16A inh inactive, CHT activ conf 30.0* and HEK293 MP dye inactive.
For COc1ccc(CN(C)CC(=O)Nc2cccc(S(=O)(=O)N(C)c3ccccc3)c2)c(OC)c1 the results were ANO1 activ inactive.
Screening COC(=O)CC(NC(=O)CN1CCN(c2ccc(F)cc2)CC1)c1cccc(F)c1 (configuration not stated) returned VIM-2 inhibitor -2.1, CHT allo act inactive, IMP-1 inh -3.5, ANO1 activ inactive, CHT inh inactive and TMEM16A inh inactive.
`N#CC1(NC(=O)CSc2nc3ccccc3o2)CCCCC1` gave ANO1 activ inactive.
CCN1CCCC(NC(=O)c2cc([N+](=O)[O-])ccc2OC)C1 (configuration not stated) was read as VIM-2 inhibitor -3.2, CHT allo act 7.28*, IMP-1 inh -3.0, ANO1 activ inactive, CHT inh inactive, TMEM16A inh inactive, CHT activ conf 35.5* and HEK293 MP dye -34.9*.
`CC(OC(=O)CC(NC(=O)c1ccccc1Cl)c1ccccc1)C(=O)Nc1cccc(Cl)c1Cl` (configuration not stated) gave VIM-2 inhibitor -0.3, CHT allo act inactive, IMP-1 inh -2.6, ANO1 activ inactive, CHT inh inactive, TMEM16A inh inactive, CHT activ conf 30.9* and HEK293 MP dye inactive.
`COc1cc2c(cc1OC)-c1cc(OCCN3CCOCC3)nc(=O)n1CC2` gave VIM-2 inhibitor -2.1, CHT allo act 6.47*, IMP-1 inh -3.3, ANO1 activ inactive, CHT inh inactive, TMEM16A inh inactive, CHT activ conf 55.1* and HEK293 MP dye -44.4*.
For C=CCn1c(=O)/c(=C/c2ccc(Cl)cc2)s/c1=C(\C#N)c1nnc2n1CCCCC2 the results were ANO1 activ inactive.
For Cc1cc(C(=O)COc2ccc(F)cc2Br)c(C)n1C1CC1 the results were ANO1 activ inactive.

Compound activity from PubChem BioAssay.
